From ChEMBL document CHEMBL1153772 (J Nat Prod, 2009)
Converted amounts (≈) assume the structure as drawn. The source made the active and inactive calls. The calls are words filed in the database; no cut-off is given here.

What was measured:
OVCAR-4 = test: Cytotoxicity against human OVCAR4 cells assessed cell growth; format: functional
SNB-75 = test: Cytotoxicity against human SNB75 cells assessed cell growth; format: functional
BT-549 = test: Cytotoxicity against human BT549 cells assessed cell growth; format: functional
[1] = Stability in PBS and inorganic phosphate at 40 uM after 3 hrs; format: physicochemical; settings: read-out: Stability
MIA PaCa-2 = test: Cytotoxicity against human MIAPaCa2 cells; format: functional, cell-based
Outline: (§1)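 IC50 value derived from at least three separate assay runs per sample.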

DLD-1 = test: Cytotoxicity against human DLD1 cells; format: functional, cell-based; outline: as §1
LOX IMVI = test: Cytotoxicity against human LOXIMVI cells assessed cell growth; format: functional
MDA-MB-468 = test: Cytotoxicity against human MDA-MB-468 cells assessed cell growth; format: functional
HOP-92 = test: Cytotoxicity against human HOP92 cells assessed cell growth; format: functional
NCI-H460 = test: Cytotoxicity against human NCI-H460 cells assessed cell growth; format: functional
[2] = Stability in PBS at 40 uM after 3 hrs; format: physicochemical; settings: read-out: Stability
PANC-1 = test: Cytotoxicity against human PANC1 cells; format: functional, cell-based; outline: as §1
SR = test: Cytotoxicity against human SR cells assessed cell growth; format: functional
[3] = Solubility at pH 6.2; format: physicochemical; settings: buffer
[4] = Stability in mouse plasma assessed as compound remaining at 40 uM after 3 hrs in presence of PBS and inorganic phosphate buffer; format: ADME, cell-free; settings: read-out: Activity
UO-31 = test: Cytotoxicity against human UO31 cells assessed cell growth; format: functional
OVCAR-3 = test: Cytotoxicity against human OVCAR-3 cells assessed cell growth; format: functional
SK-MEL-5 = test: Cytotoxicity against human SK-MEL-5 cells assessed cell growth; format: functional
Vero = test: Cytotoxicity against african green monkey Vero cells; format: cell-based; settings: Chlorocebus sabaeus; outline: as §1
Homo sapiens [5] = species: Homo sapiens; test: Stability in human plasma in presence of PBS at 40 uM after 3 hrs
SK-MEL-2 = test: Cytotoxicity against human SK-MEL-2 cells assessed cell growth; format: functional
ACHN = test: Cytotoxicity against human ACHN cells assessed cell growth; format: functional
[6] = Permeability at 50 uM at pH 7.4 by PAMPA; format: ADME; settings: read-out: permeability
KM12 = test: Cytotoxicity against human KM12 cells assessed cell growth; format: functional
IGROV-1 = test: Cytotoxicity against human IGROV1 cells assessed cell growth; format: functional
Nucleic Acid = test: Displacement of ethidium bromide from DNA; format: nucleic-acid assay
Candida albicans = test: Antifungal activity against Candida albicans 44506 after 24 hrs by broth dilution assay; format: functional; settings: Candida albicans, 44506, 24 h
Outline: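 Broth microdilution in microtiter format at a seeding density of 10^3/mL. C. albicans was grown in Sabouraud dextrose broth; S. aureus and P. aeruginosa in cation-supplemented Mueller-Hinton broth. Incubated at 37°C, with growth scored after 24 h. MIC taken as the lowest concentration giving complete growth inhibition.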

NCI-H522 = test: Cytotoxicity against human NCI-H522 cells assessed cell growth; format: functional
HCT-15 = test: Cytotoxicity against human HCT15 cells assessed cell growth; format: functional
SNB-19 = test: Cytotoxicity against human SNB19 cells assessed cell growth; format: functional
SF-295 = test: Cytotoxicity against human SF295 cells assessed cell growth; format: functional
Homo sapiens [7] = species: Homo sapiens; test: Protein binding in human plasma at 1 uM; settings: read-out: PPB (converted)
ASPC1 = test: Cytotoxicity against human AsPC1 cells; format: functional, cell-based; outline: as §1
A498 = test: Cytotoxicity against human A498 cells assessed cell growth; format: functional
SK-MEL-28 = test: Cytotoxicity against human SK-MEL-28 cells assessed cell growth; format: functional
[8] = Solubility at pH 7.4; format: physicochemical; settings: buffer
[9] = Permeability at 50 uM at pH 6.2 by PAMPA
[10] = Metabolic stability in human liver microsomes assessed as compound metabolized at 1 uM in the presence of NADPH; format: ADME, Microsome; settings: read-out: Activity
Malme-3M = test: Cytotoxicity against human MALME-3M cells assessed cell growth; format: functional
[11] = Cytotoxicity against human Hs 578T cells assessed cell growth; format: functional
HT-29 = test: Cytotoxicity against human HT-29 cells assessed cell growth; format: functional
SK-OV-3 = test: Cytotoxicity against human SKOV3 cells assessed cell growth; format: functional
[12] = Unbound fraction in mouse plasma at 10 uM; format: ADME, cell-free
HCT-116 = test: Cytotoxicity against human HCT116 cells assessed cell growth; format: functional
HOP-62 = test: Cytotoxicity against human HOP62 cells assessed cell growth; format: functional
[13] = Metabolic satbility in mouse liver microsomes assessed as compound remaining at 1 uM after 60 min in the presence of NADPH; format: ADME, Microsome; settings: read-out: Stability

SMILES: CC(=O)N(C)CCc1cc(Br)c(OCCCNc2ncn(C)c3ncnc2-3)c(Br)c1 [APHROCALLISTIN]
- Activity (OVCAR-4): 33.32%
- Activity (SNB-75): 81.17%
- Activity (BT-549): 56.49%
- remaining at 3 h, 40 µM [1]: 76.5%
- IC50 (MIA PaCa-2): 26.6 µM
- IC50 (DLD-1): 7.5 µM
- Activity (LOX IMVI): 55.23%
- Activity (MDA-MB-468): 25.48%
- Activity (HOP-92): 75.25%
- Activity (NCI-H460): 60.08%
- remaining at 3 h, 40 µM [2]: 99.7%
- IC50 (PANC-1): 22.8 µM
- Activity (SR): 10.72%
- solubility [3]: > 267 µg/mL
- remaining at 3 h, 40 µM [4]: 79.6%
- Activity (UO-31): 79.45%
- Activity (OVCAR-3): 87.3%
- Activity (SK-MEL-5): 20%
- IC50 (Vero): 76.1 µM
- remaining at 3 h, 40 µM (Homo sapiens [5]): 103%
- Activity (SK-MEL-2): 71.47%
- Activity (ACHN): 69.23%
- Papp at 50 µM [6]: 321 ×10⁻⁶ cm/s
- Activity (KM12): 88.97%
- Activity (IGROV-1): 64.84%
- Activity (Nucleic Acid): inactive
- MIC (Candida albicans): 250 µg/mL (≈ 463 µM)
- Activity (NCI-H522): 36.6%
- Activity (HCT-15): 99.13%
- Activity (SNB-19): 71.64%
- Activity (SF-295): 50.01%
- fraction unbound at 1 µM (Homo sapiens [7]): 0.044
- IC50 (ASPC1): > 100 µM
- Activity (A498): 71.71%
- Activity (SK-MEL-28): 84.58%
- solubility [8]: > 267 µg/mL
- Papp at 50 µM [9]: 201 ×10⁻⁶ cm/s
- metabolised at 1 µM [10]: 96.9%
- Activity (Malme-3M): 76.4%
- Activity [11]: 52.48%
- Activity (HT-29): 88.11%
- Activity (SK-OV-3): 94.44%
- fraction unbound at 10 µM [12]: 0.309
- Activity (HCT-116): 28.57%
- Activity (HOP-62): 71.38%
- remaining at 1 h, 1 µM [13]: 1.44%
